In general, pIC50 refers to −log10 of the IC50, conventionally taken in molar units. The EC50 is the midpoint of the concentration-response curve.

pIC50: −log10 of the molar value. Active and inactive are the calls of the source. The rule behind the calls is not given here.

Data on 24 molecules can be found in ChEMBL document CHEMBL1811892, “Synthesis and biological evaluation of loxoprofen derivatives” (Bioorg Med Chem, 2011).

Data set [1] addresses Prostaglandin G/H synthase 1 (Homo sapiens, UniProt P23219). Briefly: Inhibition of human whole blood COX-1 assessed as production of TXB2 after 24 hrs by EIA.
Data set [2] has as its target T1, Prostaglandin G/H synthase 2 (Homo sapiens, UniProt P35354).
T1 sequence (P35354 whole entry): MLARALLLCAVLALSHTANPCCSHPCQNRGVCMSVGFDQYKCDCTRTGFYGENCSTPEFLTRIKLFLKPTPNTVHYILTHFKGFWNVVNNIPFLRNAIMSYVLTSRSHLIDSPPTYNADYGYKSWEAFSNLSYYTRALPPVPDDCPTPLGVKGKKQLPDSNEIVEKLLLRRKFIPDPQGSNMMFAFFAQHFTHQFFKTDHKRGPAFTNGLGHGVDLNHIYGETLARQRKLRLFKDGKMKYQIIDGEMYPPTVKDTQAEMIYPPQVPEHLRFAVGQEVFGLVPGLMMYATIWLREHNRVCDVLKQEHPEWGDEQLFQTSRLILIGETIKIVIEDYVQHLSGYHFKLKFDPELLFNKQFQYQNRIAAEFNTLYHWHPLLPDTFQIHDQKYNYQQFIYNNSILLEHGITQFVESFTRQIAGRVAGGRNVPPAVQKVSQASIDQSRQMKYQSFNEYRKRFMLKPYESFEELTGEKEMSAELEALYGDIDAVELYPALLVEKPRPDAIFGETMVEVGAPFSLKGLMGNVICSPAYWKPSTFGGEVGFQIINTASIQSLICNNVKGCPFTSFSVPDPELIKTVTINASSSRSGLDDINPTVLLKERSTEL
Briefly: Inhibition of human whole blood COX-2 assessed as production of PGE2 after 24 hrs by EIA.

Data set [3] is described as follows: Membrane permeabilization activity assessed as release of calcein from liposomes after 10 mins by fluorescence assay. Type of data set: physicochemical. Conditions: calcein-loaded liposomes, probe calcein. The procedure, abridged:
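Egg PC liposomes made by reversed-phase evaporation with 100 mM calcein (pH 7.4), washed free of untrapped dye in 10 mM phosphate buffer pH 6.8 with 150 mM NaCl. Diluted liposomes incubated with compound for 10 min at 30 °C; water as control. Calcein release read by fluorescence, excitation 490 nm, emission 520 nm.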

Data set [4] relates to Rattus norvegicus. Briefly: Ulcerogenicity in fasted Wistar rat assessed as damage in gastric mucosa at 40 to 50 mg/kg, po measured after 8 hrs. Type of data set: toxicity, organism-based. Details: dose 40-50 mg/kg, route oral. The settings on record: in vivo. The method, boiled down: (§1)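 Male Wistar rats (6 weeks, 180–200 g) fasted 18 h before oral NSAID dosing. Stomachs removed 8 h later. A blinded observer measured the area of each mucosal lesion in mm²; areas were summed into a gastric lesion index.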

In data set [5] the test system is Rattus norvegicus. Briefly: Reduction in PGE2 levels in fasted Wistar rat stomach at 40 to 50 mg/kg, po measured after 8 hrs. Type of data set: functional, organism-based. The method, boiled down: (§2)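 Male Wistar rats (6 weeks, 180–200 g) fasted 18 h, then dosed orally with NSAIDs. Killed 8 h later and stomachs removed. Gastric PGE2 measured by EIA.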
For data set [6], the system named is Rattus norvegicus. Briefly: Antiinflammatory activity in Wistar rat assessed as inhibition of carrageenan-induced foot-pad edema at 10 mg/kg, po administered 1 hr before carrageenan challenge measured after 3 to 6 hrs by plethysmometer. Type of data set: functional, organism-based. Details: dose 10 mg/kg. The method, boiled down:
(§3)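 Male Wistar rats (6 weeks, 180–200 g) given NSAIDs orally; 1 h later 100 μL of 1% carrageenan injected intradermally into the left hindpaw.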
Background: In the carrageenan paw model, swelling and tenderness develop within hours.

Data set [7] relates to Rattus norvegicus. Briefly: Inhibition of PGE2 production in carrageenan-induced Wistar rat foot-pad at 10 mg/kg, po administered 1 hr before carrageenan challenge by EIA. It is filed as functional, organism-based. Details: dose 10 mg/kg.
Data set [8] concerns Rattus norvegicus. Briefly: Ulcerogenicity in fasted Wistar rat assessed as damage in gastric mucosa at 50 to 67 mg/kg, po measured after 8 hrs. It is filed as toxicity, organism-based. Details: dose 50-67 mg/kg, route oral. The settings on record: in vivo. The method, boiled down:
as §1

The test system of data set [9] is Rattus norvegicus. Briefly: Reduction in PGE2 levels in fasted Wistar rat stomach at 50 to 67 mg/kg, po measured after 8 hrs. Type of data set: functional, organism-based. The method, boiled down:
as §2

In data set [10] the test system is Rattus norvegicus. Briefly: Antiinflammatory activity in Wistar rat assessed as inhibition of carrageenan-induced foot-pad edema at 13 mg/kg, po administered 1 hr before carrageenan challenge measured after 3 to 6 hrs by plethysmometer. Details: dose 13 mg/kg. Type of data set: functional, organism-based. The procedure, abridged:
as §3

For data set [11], the system named is Rattus norvegicus. Briefly: Inhibition of PGE2 production in carrageenan-induced Wistar rat foot-pad at 13 mg/kg, po administered 1 hr before carrageenan challenge by EIA. Details: dose 13 mg/kg. It is filed as functional, organism-based.

Prostaglandin G/H synthase 1, sequence (P23219 whole entry): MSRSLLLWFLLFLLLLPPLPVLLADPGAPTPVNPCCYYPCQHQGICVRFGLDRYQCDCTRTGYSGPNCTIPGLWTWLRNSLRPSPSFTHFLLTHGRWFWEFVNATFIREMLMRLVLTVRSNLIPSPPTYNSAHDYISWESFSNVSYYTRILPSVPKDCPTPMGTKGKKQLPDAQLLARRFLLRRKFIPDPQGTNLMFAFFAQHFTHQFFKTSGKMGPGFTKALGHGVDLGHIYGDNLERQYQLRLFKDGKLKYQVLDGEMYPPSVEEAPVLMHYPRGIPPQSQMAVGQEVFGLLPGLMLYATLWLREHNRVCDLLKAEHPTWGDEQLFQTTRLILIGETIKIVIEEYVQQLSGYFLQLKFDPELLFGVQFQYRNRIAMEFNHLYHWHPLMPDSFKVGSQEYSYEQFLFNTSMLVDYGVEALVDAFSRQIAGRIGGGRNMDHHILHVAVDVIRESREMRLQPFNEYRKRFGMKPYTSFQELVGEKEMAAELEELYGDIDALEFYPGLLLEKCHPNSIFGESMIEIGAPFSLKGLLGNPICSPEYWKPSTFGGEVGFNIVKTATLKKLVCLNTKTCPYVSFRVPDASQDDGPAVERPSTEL

For the molecule `COc1ccc(-c2cc(CC3CCCC3=O)ccc2C(C)C(=O)O)cc1` (stereo not drawn), the pIC50 in [1] was 4.13; in data set [2] it was 3.37. Further, the concentration giving a half-maximal response (EC50) at 10 min in [3] was below 100000 µM.
Regarding `CC(C(=O)O)c1ccc(CC2CCCC2=O)cc1-c1ccc(OC(F)(F)F)cc1` (stereo not drawn), the pIC50 in data set [1] is 3.29; in data set [2], below 3.00. In data set [3], the concentration giving a half-maximal response (EC50) at 10 min was 6000 µM.
Turning to `CC(C(=O)O)c1ccc(CC2CCCC2=O)c(-c2ccc(C(=O)O)cc2)c1` (stereo not drawn), the negative-log IC50 (pIC50) in data set [1] and in data set [2] was below 3.00 throughout.
With `COc1ccc(-c2cc(C(C)C(=O)O)ccc2CC2CCCC2=O)cc1` (stereo not drawn), the pIC50 is 3.10 in data set [1] and below 3.00 in data set [2]. In addition, the EC50 at 10 min in data set [3] is below 100000 µM.
As to `CC(C(=O)O)c1ccc(CC2CCCC2=O)cc1Cl` (stereo not drawn), the negative logarithm of the IC50 (pIC50) was 5.40 in [1] and 5.70 in [2]. Besides, the concentration giving a half-maximal response (EC50) at 10 min in data set [3] was 100000 µM.
On to `CC(C(=O)[O-])c1ccc(CC2CCCC2=O)cc1.[Na+]` (stereo not drawn) [LOXOPROFEN SODIUM], for which the Activity result in data set [4] is “Dose-dependent effect”. The inhibition entry in data set [5] and in [7] was “Active” throughout. Moreover, in data set [6], the result was Active.
On to `CC(C(=O)O)c1ccc(CC2CCCC2=O)cc1[N+](=O)[O-]` (stereo not drawn), for which the negative logarithm of the IC50 (pIC50) in data set [1] is 4.03; in [2] it was 4.31.
For the molecule `CSc1ccc(-c2cc(C(C)C(=O)O)ccc2CC2CCCC2=O)cc1` (stereo not drawn), the negative-log IC50 (pIC50) in [1] was 3.12; in data set [2], below 3.00. Further, the EC50 at 10 min in data set [3] is below 10000 µM.
As to `CC(C(=O)O)c1ccc(C[C@H]2CCC[C@@H]2O)cc1-c1ccc(O)cc1` (mixture of isomers), the negative-log IC50 (pIC50) in data set [1] is 3.19; in data set [2], 4.70.
On to `CC(C(=O)O)c1ccc(CC2CCCC2=O)cc1I` (stereo not drawn), for which the pIC50 was 3.57 in [1] and 3.27 in data set [2].
As to `Cc1ccc(-c2cc(C(F)(F)F)nn2-c2ccc(S(N)(=O)=O)cc2)cc1` [CELECOXIB], the EC50 at 10 min in data set [3] was 90 µM.
On to `CC(C(=O)[O-])c1ccc(CC2CCCC2=O)cc1-c1ccc(O)cc1.[Na+]` (stereo not drawn), for which the pIC50 in [1] is 3.49; in data set [2] it was 4.96. The EC50 at 10 min in data set [3] is 25000 µM. The Activity result in [8] was “Non-toxic”. Moreover, the inhibition entry in data set [9] and in data set [11] was “Active” each time. Moreover, the result in data set [10] was Active.
Turning to `CC(C(=O)O)c1ccc(CC2CCCC2=O)c(-c2ccc(O)cc2)c1` (stereo not drawn), the negative-log IC50 (pIC50) in data set [1] was below 3.00.
For `CC(C(=O)O)c1ccc(CC2CCCC2=O)c(Br)c1` (stereo not drawn), the figures for the negative-log IC50 (pIC50) in data set [1] and in data set [2] were 4.31 and 4.64, respectively. Also, the EC50 at 10 min in data set [3] was below 100000 µM.
In the case of `Cc1ccc(-c2cc(CC3CCCC3=O)ccc2C(C)C(=O)O)cc1` (stereo not drawn), the figures for the pIC50 in data set [1] and in [2] were 3.33 and 3.27, respectively. The EC50 at 10 min in data set [3] was below 100000 µM.
The matching figures for `CC(C(=O)O)c1ccc(CC2CCCC2=O)cc1-c1ccc(F)cc1` (stereo not drawn): 3.76, 4.44 and 20000 µM.
On to `CC(C(=O)O)c1ccc(CC2CCCC2=O)cc1-c1ccc(C(=O)O)cc1` (stereo not drawn), for which the pIC50 in data set [1] was below 3.00; in data set [2], 4.12. For the same molecule, the EC50 at 10 min in [3] is below 10000 µM.
With `CC(C(=O)O)c1ccc(C[C@H]2CCC[C@H]2O)cc1-c1ccc(O)cc1` (mixture of isomers), the results for the negative-log IC50 (pIC50) in data set [1] and in data set [2] were 4.33 and 4.77, respectively.
On to `CC(C(=O)O)c1ccc(CC2CCCC2=O)cc1-c1ccccc1` (stereo not drawn), for which the pIC50 in data set [1] is 3.51; in data set [2], 4.15. For the same molecule, the EC50 at 10 min in data set [3] is below 100000 µM.
With `CC(C(=O)O)c1ccc(CC2CCCC2=O)c(-c2ccccc2)c1` (stereo not drawn), the figures for the negative logarithm of the IC50 (pIC50) in [1] and in [2] were 4.27 and 3.54, respectively. In addition, the EC50 at 10 min in data set [3] is below 100000 µM.
As for `CC(C(=O)O)c1ccc(CC2CCCC2=O)c(-c2ccc(F)cc2)c1` (stereo not drawn), the pIC50 was 3.76 in [1] and 4.44 in data set [2]. Further, in [3], the EC50 at 10 min is below 100000 µM.
For `CSc1ccc(-c2cc(CC3CCCC3=O)ccc2C(C)C(=O)O)cc1` (stereo not drawn), the pIC50 in [1] is 3.24; in data set [2], 3.82. Besides, in data set [3], the concentration for a half-maximal effect (EC50) at 10 min is below 100000 µM.
With `CC(C(=O)O)c1ccc(CC2CCCC2=O)c(-c2ccc(OC(F)(F)F)cc2)c1` (stereo not drawn), the results for the negative logarithm of the IC50 (pIC50) in [1] and in [2] were 3.34 and 4.14, respectively. The half-maximal effective concentration (EC50) at 10 min in data set [3] was below 10000 µM.
Taken in the same sequence, the figures for `Cc1ccc(-c2cc(C(C)C(=O)O)ccc2CC2CCCC2=O)cc1` (stereo not drawn) were 4.25, 3.38 and below 100000 µM.
